Test results: the M2OR odorant receptor database
Numbering of substitutions follows the chain as printed.

Tests used:
Conditions in all cases: stereoisomer not certain
[1] = test system: O52J3 T77A V128I Q141L
Summary of the method: (§1)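 Assay methods differ from source to source, frequently being transient luciferase assays in mammalian cell lines. For each receptor–molecule pair, the label responsive (active) applies when the original authors judged the measured signal statistically different from baseline, and non-responsive (inactive) applies otherwise.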

[2] = test system: T1, O52K1 A119T A149T
T1 sequence (whole entry): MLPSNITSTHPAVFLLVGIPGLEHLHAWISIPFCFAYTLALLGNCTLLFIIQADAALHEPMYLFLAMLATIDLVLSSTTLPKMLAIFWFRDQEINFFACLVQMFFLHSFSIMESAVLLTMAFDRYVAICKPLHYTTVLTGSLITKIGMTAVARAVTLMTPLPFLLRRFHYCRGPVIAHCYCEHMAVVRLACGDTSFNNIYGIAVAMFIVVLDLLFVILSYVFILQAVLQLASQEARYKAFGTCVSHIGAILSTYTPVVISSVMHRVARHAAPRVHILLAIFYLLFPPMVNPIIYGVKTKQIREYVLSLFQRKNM
Summary of the method: as §1

[3] = test system: T2, O52K1 Q52R
T2 sequence (whole entry): T1 sequence (whole entry) with Q52R, T119A, T149A
Summary of the method: as §1

[4] = test system: T3, O52L1
T3 sequence (whole entry): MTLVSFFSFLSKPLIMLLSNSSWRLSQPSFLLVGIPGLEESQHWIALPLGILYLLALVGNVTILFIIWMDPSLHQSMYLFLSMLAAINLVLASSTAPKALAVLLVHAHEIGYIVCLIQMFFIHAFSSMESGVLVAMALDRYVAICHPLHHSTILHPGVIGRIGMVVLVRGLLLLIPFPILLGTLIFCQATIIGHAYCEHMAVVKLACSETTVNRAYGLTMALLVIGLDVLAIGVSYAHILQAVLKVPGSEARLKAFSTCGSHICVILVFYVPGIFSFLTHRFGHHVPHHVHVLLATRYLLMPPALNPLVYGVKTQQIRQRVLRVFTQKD
Summary of the method: as §1

[5] = test system: T4, O52M1 S305R
T4 sequence (whole entry): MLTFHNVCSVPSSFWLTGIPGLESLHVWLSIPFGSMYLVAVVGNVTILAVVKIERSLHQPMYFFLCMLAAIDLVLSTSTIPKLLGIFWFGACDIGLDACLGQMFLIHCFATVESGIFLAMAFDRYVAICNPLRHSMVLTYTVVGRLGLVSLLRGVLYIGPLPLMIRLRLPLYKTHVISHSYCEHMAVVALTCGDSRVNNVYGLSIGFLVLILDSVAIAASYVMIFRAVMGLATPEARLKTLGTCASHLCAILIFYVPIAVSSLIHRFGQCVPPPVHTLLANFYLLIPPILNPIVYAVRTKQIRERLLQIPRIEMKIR
Summary of the method: as §1

[6] = test system: T5, O52N1 R167C F247I
T5 sequence (whole entry): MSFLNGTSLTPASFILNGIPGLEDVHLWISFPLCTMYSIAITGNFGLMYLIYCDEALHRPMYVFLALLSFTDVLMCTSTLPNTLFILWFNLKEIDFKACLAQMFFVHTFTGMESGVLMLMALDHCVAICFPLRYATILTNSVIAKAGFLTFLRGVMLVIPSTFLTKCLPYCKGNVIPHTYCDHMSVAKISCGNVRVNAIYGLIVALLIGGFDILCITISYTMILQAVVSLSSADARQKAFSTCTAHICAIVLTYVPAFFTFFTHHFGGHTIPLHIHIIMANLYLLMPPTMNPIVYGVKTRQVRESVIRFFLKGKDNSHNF
Summary of the method: as §1

[7] = test system: T6, O52N2 S249A H264R
T6 sequence (whole entry): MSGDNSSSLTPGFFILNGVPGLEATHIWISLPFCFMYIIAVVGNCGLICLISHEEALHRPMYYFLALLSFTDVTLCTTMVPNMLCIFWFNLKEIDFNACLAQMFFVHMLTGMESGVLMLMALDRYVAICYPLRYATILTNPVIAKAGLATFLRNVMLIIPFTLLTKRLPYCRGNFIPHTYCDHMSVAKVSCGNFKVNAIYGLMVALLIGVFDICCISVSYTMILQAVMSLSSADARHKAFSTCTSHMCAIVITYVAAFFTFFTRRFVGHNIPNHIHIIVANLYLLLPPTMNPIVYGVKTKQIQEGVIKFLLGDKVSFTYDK
Summary of the method: as §1

[8] = test system: T7, O52W1 H239R L254Q
T7 sequence (whole entry): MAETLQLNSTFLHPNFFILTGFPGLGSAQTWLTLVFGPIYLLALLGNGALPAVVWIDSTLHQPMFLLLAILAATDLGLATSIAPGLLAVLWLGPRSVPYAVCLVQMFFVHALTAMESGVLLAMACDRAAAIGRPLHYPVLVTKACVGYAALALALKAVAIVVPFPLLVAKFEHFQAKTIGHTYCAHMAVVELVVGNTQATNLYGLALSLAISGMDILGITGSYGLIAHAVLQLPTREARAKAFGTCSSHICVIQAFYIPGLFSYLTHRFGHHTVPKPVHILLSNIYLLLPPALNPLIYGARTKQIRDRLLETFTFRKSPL
Summary of the method: as §1

[9] = test system: T8, O56A3
T8 sequence (whole entry): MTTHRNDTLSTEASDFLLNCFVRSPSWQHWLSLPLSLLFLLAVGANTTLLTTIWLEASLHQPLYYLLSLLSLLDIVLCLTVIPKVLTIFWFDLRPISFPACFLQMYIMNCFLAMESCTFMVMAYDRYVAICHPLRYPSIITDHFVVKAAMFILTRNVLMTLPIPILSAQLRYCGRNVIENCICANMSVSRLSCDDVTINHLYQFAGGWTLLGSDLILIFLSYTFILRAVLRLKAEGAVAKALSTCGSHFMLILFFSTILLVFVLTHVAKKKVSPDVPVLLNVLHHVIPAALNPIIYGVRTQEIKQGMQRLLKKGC
Summary of the method: as §1

[10] = test system: T9, O56A4 I247A
T9 sequence (whole entry): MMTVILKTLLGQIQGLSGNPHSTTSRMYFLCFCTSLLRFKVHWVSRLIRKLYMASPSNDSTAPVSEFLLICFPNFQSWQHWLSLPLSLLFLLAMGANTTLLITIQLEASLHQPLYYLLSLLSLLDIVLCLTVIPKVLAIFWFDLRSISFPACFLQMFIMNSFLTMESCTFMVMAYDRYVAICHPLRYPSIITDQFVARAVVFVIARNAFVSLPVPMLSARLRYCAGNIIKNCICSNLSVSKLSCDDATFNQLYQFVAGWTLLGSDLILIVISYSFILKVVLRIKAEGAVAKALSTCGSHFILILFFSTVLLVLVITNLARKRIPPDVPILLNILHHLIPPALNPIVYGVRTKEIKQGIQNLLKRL
Summary of the method: as §1

[11] = test system: T10, O56A4 I247V
T10 sequence (whole entry): T9 sequence (whole entry) with A247V
Summary of the method: as §1

[12] = test system: T11, O56A4
T11 sequence (whole entry): T9 sequence (whole entry) with A247I
Summary of the method: as §1

[13] = test system: T12, O56A5 V104L
T12 sequence (whole entry): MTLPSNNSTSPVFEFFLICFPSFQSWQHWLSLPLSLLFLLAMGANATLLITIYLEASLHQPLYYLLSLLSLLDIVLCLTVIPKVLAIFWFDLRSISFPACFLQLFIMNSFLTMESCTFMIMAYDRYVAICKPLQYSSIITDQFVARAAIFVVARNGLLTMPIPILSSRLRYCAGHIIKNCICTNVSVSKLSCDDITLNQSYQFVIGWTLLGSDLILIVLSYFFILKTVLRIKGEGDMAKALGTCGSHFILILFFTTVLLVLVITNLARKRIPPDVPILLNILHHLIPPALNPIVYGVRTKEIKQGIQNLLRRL
Summary of the method: as §1

[14] = test system: T13, O56B1 C106R L214F
T13 sequence (whole entry): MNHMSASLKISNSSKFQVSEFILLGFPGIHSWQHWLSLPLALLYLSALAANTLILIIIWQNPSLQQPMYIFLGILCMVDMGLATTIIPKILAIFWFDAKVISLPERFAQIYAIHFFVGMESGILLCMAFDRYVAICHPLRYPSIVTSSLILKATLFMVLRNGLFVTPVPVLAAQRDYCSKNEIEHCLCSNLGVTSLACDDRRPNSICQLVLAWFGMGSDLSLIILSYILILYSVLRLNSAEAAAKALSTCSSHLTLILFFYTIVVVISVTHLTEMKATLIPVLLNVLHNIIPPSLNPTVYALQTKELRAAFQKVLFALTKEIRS
Summary of the method: as §1

[15] = test system: T14, O56B1 L214F
T14 sequence (whole entry): T13 sequence (whole entry) with R106C
Summary of the method: as §1

[16] = test system: T15, O56B4
T15 sequence (whole entry): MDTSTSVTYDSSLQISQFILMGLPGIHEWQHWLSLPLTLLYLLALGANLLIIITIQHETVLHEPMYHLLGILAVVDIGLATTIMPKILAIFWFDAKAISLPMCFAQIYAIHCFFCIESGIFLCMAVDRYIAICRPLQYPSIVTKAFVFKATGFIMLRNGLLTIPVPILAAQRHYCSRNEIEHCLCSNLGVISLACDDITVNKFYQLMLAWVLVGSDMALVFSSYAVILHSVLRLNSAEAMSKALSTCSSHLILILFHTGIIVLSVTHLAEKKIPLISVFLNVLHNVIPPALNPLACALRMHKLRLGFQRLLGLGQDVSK
Summary of the method: as §1

[17] = test system: T16, O5AC2
T16 sequence (whole entry): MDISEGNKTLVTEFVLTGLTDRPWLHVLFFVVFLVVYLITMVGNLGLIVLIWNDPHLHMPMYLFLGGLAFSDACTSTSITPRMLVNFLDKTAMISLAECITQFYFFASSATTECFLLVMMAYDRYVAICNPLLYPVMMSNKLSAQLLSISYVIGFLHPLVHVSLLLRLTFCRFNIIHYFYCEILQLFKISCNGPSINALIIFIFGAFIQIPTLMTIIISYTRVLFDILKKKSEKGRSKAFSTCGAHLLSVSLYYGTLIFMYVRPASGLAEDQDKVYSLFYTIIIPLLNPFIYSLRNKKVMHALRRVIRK
Summary of the method: as §1

[18] = test system: T17, O5AK2 M92I
T17 sequence (whole entry): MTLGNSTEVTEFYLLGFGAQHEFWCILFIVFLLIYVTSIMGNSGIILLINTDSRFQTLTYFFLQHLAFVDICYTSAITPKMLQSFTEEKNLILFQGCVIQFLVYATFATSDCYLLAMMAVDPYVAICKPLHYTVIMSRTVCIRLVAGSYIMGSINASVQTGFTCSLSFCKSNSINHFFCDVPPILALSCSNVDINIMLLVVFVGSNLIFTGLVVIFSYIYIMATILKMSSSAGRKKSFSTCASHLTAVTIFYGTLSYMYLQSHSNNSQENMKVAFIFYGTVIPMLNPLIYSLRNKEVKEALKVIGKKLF
Summary of the method: as §1

[19] = test system: T18, O5AN1 C142Y L289F
T18 sequence (whole entry): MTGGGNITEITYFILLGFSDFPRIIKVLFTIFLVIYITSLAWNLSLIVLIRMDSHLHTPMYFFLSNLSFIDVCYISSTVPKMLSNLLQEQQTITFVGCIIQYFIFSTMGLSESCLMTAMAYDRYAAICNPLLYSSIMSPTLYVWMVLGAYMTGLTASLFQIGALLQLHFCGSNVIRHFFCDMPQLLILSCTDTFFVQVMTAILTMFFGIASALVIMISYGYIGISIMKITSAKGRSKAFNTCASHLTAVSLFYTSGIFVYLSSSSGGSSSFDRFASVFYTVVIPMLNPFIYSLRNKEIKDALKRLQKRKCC
Summary of the method: as §1

[20] = test system: T19, O5AN1 L289F
T19 sequence (whole entry): T18 sequence (whole entry) with Y142C
Summary of the method: as §1

Measured: odorant receptor agonist call

CC1=C(O)C(=O)OC1C (stereo not given)
inactive: [1] | [2] | [3] | [4] | [5] | [6] | [7] | [8] | [9] | [10] | [11] | [12] | [13] | [14] | [15] | [16] | [17] | [18] | [19] | [20]

CC1=C(O)C(=O)C(C)O1 (stereo not given)
inactive: [1] | [2] | [3] | [4] | [5] | [6] | [7] | [8] | [9] | [10] | [11] | [12] | [13] | [14] | [15] | [16] | [17] | [18] | [19] | [20]

CC1=NC(C)C(C)S1 (stereo not given)
inactive: [1] | [2] | [3] | [4] | [5] | [6] | [7] | [8] | [9] | [10] | [11] | [12] | [13] | [14] | [15] | [16] | [17] | [18] | [19] | [20]

Cc1cnc(C)c(C)n1
inactive: [1] | [2] | [3] | [4] | [5] | [6] | [7] | [8] | [9] | [10] | [11] | [12] | [13] | [14] | [15] | [16] | [17] | [18] | [19] | [20]
